SUMO1-SIM PPI = alters human SUMO1 binding to SIM partners | SUMO1 binding to a labelled peptide, TR-FRET, 1 h | inhibition, % at 20 µM | hit rate 0.33% among 360,000; in the data active means inhibition above about 37%
Target sequence (P63165 whole entry, looked up): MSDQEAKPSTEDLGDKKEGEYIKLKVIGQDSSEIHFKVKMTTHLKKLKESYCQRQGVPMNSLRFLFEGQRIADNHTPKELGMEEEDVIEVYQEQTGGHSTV
STEP inh = inhibitors of human striatal-enriched phosphatase STEP; inhibition, % at 20 µM; hit rate 0.25% among 360,000; recombinant STEP, OMFP fluorogenic substrate, fluorescence; AID 588621; P54829;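 active means inhibition at 20 µM, scaled per plate between control wells, above about 37%, limit read from the data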;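 further: 0% = DMSO with enzyme and substrate and 100% = substrate only without enzyme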
Target sequence (P54829 whole entry, looked up): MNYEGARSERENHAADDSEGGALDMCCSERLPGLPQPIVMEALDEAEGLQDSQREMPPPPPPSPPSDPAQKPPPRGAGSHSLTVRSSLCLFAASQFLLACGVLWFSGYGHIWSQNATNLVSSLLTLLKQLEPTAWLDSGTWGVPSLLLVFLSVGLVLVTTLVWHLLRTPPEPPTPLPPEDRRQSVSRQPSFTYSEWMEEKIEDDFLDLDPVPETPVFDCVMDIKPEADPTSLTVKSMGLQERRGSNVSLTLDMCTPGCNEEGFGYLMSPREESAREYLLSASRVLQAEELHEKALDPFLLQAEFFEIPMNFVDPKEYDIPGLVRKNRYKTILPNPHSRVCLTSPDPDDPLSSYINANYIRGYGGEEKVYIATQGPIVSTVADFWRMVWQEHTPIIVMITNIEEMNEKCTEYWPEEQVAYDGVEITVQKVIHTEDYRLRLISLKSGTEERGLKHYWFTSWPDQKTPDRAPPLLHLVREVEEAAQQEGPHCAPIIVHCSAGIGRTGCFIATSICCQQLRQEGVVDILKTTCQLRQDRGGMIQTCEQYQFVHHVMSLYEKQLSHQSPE
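Also added – OMFP at 25 µM · Test system – STEP tyrosine phosphatase · Technique – FITC-channel fluorescence of OMFP product · Schedule – 20 min at room temperature, dark · Evaluation – control-normalized % inhibition with plate pattern correction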
NadD inh = NadD (S. aureus) enzyme inhibition | purified NadD enzyme, colorimetric absorbance read-out | inhibition, % at 20 µM | hit rate 0.78% among 360,000 | AID 602399; in the data active means inhibition above about 26%
DNMT1 inh = inhibitors of human DNMT1; P26358; DNMT1 molecular beacon, Hinp1I cleavage, fluorescence; inhibition (reported as % activation of signal), % at 10 µM; hit rate 0.83% among 360,000; in the data active means inhibition above about 50%
LMPTP inh = LMPTP (human) inhibition. hit rate 0.22% among 360,000. inhibition, % at 20 µM. recombinant LMPTP-A, OMFP fluorogenic substrate, fluorescence intensity. P24666. AID 651560;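 active means compounds that cut the enzyme signal by at least half of the control window in the single-dose screen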;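 further: plate controls were DMSO wells with enzyme plus substrate for no effect and substrate without enzyme for full effect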
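Test system – LMPTP-A enzyme · Amount – LMPTP-A at 0.625 nM final in the reaction · Buffer or medium – Bis-Tris pH 6.0, DTT, detergent · Reagent – OMFP 400 µM · Doses – single 20 µM dose · Schedule – reaction 50 min, room temperature, dark · Detection – fluorescence intensity of OMFP turnover product · Evaluation – percent inhibition versus substrate-only and uninhibited controls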
Scp1 inh = blocks human Scp-1 phosphatase activity; hit rate 0.88% among 340,000; inhibition, % at 20 µM; Recombinant Scp1, phosphopeptide, malachite green phosphate absorbance; AID 493091; Q9GZU7;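 active means inhibition above about 50% at 20 µM, limit read from the data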;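 further: plate controls were DMSO wells with enzyme for no effect and wells lacking enzyme for full effect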
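System: SCP-1 catalytic domain; Reagent: Phospho 17-mer peptide substrate; Doses: one concentration, 20 µM, with 1.0% DMSO; Incubation: 45 min room-temperature reaction, 5 min colour, 30 min stabiliser; Signal: Phosphate-binding colour reagent, absorbance read at 630 nm.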
* marks the source's active call; other numbers are inactive results; i = inactive; . = no result given. This is a sample that favours compounds with a hit; in the whole collection about 2.4% have one here.

SMILES | SUMO1-SIM PPI | STEP inh | NadD inh | DNMT1 inh | LMPTP inh | Scp1 inh
O=C(COC(=O)Cn1cnc2ccccc21)Nc1cc2c(cc1Cl)C(=O)c1ccccc1C2=O | -18 | 2 | 39* | 10 | 7 | 3
COc1cc(/C=C(\C#N)C(=O)NC2CCCCC2)ccc1OCc1ccc(C(=O)O)cc1 | 17 | 0 | 10 | -1 | 0 | -6
COc1ccc(/C=C2\SC(=O)N(CCC(=O)N3CCCCC3CCO)C2=O)cc1 (centres undefined) | -35 | -2 | -5 | -3 | 1 | -8
CCOc1ccc(NC(C)C(=O)N/N=C/c2cccs2)cc1 (centres undefined) | -4 | 15 | -1 | -3 | -1 | 3
O=S(=O)(Nc1ccc(S(=O)(=O)N2CCCCC2)cc1)c1cccs1 | -2 | -3 | -7 | 3 | 0 | -7
O=C(Nc1c[nH]c(=O)[nH]c1=O)c1ccc2c(c1)C(=O)N(c1cccc([N+](=O)[O-])c1)C2=O | 5 | 6 | 10 | 58* | 16 | 38
O=C1NC(=Nc2cccc(O)c2)S/C1=C\c1cccnc1 | -28 | -2 | 3 | -1 | 14 | 2
C/C=C(/C)C(=O)Nc1cccc(C2=NOC3(C2)C[C@H](C(N)=O)N(C(=O)c2ccc(Cl)cc2)C3)c1 (some centres undefined) | 4 | -1 | -1 | -6 | 2 | -6
O=[N+]([O-])c1ccc(Oc2ccc(-c3nnco3)cc2)c(Cl)c1 | -36 | 3 | -2 | 1 | 1 | -5
Cc1[nH]n(-c2ccccc2)c(=S)c1C=Nc1cccc([N+](=O)[O-])c1 | -9 | 1 | 23 | -3 | -1 | 87*
O=C(/C=C/c1ccco1)N1CCN(c2ncccn2)CC1 | -1 | -1 | 0 | 13 | 0 | 0
CC(=O)c1sc(Nc2nc3cc4c(cc3s2)OCO4)nc1C | 40* | 2 | -6 | -3 | 4 | -3
N#C/C(=C\c1ccc(N2CCOCC2)c([N+](=O)[O-])c1)c1nc2ccccc2[nH]1 | -12 | -2 | 7 | -1 | 0 | 16
O=C(NC(=S)Nc1ccc2oc(=O)ccc2c1)c1cc2ccccc2o1 | 75* | 4 | -9 | 0 | 8 | -7
COC(=O)CCC(=O)Nc1ccccc1C(N)=O | 1 | -2 | -4 | 0 | 0 | -5
Cc1cc(N=Nc2ccc(C)c(N=Nc3cc(C)c(N)cc3N)c2)c(N)cc1N | -199 | 2 | 30* | -25 | 4 | -4
CCCN1CCN(C(=O)Cn2cnc3sc(C)c(S(=O)(=O)N4CCC(C)CC4)c3c2=O)CC1 | 48* | -2 | -3 | 16 | -1 | -6
CCc1ccc(-n2nnnc2SCC(=O)Nc2ccc(NC(C)=O)cc2)cc1 | 0 | -1 | -3 | -2 | 0 | -2
Cc1nc(COC(=O)c2ccc(CO)cc2)cs1 | -2 | 0 | -4 | 0 | -2 | 0
COc1ccccc1-c1nnc(SCC(=O)N2CCC(C)CC2)o1 | -1 | -1 | 0 | -1 | -1 | -14
CCN(CC(=O)NC(C)(C)C)Cc1nc2c(Br)cc(Br)cc2c(=O)[nH]1 | -1 | 3 | -5 | 0 | 0 | -12
CC(NC(=O)Cn1ncc(Cl)c(Cl)c1=O)C12CC3CC(CC(C3)C1)C2 (centres undefined) | 9 | -1 | 8 | 59* | 1 | 0
COc1cccc(/C=N/NC(=O)c2cc3cc([N+](=O)[O-])ccc3s2)c1O | 0 | 97* | 43* | 99* | 88* | 45
CC1=NOC(=O)/C1=C\c1ccc(-c2ccccc2Br)o1 | 30 | 3 | 21 | 52* | 5 | -3
Cc1ccc(S(=O)(=O)N2CCN(C(=O)C3CCCO3)CC2)cc1 (centres undefined) | 1 | 0 | 2 | 0 | -1 | -2
SMILES | SUMO1-SIM PPI | STEP inh | NadD inh | DNMT1 inh | LMPTP inh | Scp1 inh
Cc1ccc(C)c(OCc2cc(C(=O)N3C[C@@H](C)O[C@@H](C)C3)no2)c1 | 3 | 2 | -5 | 0 | 0 | -11
Cc1c(C(=O)Nc2nc(-c3ccccn3)cs2)oc2ccccc12 | 7 | 77* | 29 | -9 | 4 | 10
O=C(Nc1ccncc1NC(=O)c1cccc([N+](=O)[O-])c1)c1cccc([N+](=O)[O-])c1 | 76* | 30 | -5 | 37 | 55* | 9
CC(=O)Oc1cc(C(=O)OCC(=O)NC23CC4CC(CC(C4)C2)C3)cc(OC(C)=O)c1OC(C)=O | 9 | 2 | 1 | 16 | 22 | 70*
COc1ccccc1N(CC(=O)Nc1ccc(S(=O)(=O)N2CCOCC2)cc1)S(C)(=O)=O | -1 | -2 | -2 | 5 | 0 | 4
FC(F)(F)c1cccc(Oc2cc(C(F)(F)F)nc(-c3ccccn3)n2)c1 | 54* | 2 | 7 | 1 | 1 | -10
CCC(C)(C)NC(=O)CN(CC1CCCO1)C(=O)CCC(=O)Nc1nccs1 (centres undefined) | 47* | -1 | 5 | 0 | 1 | 22
COc1cc2nc(Nc3cccc(F)c3)nc(N)c2cc1OC | 10 | 3 | -15 | -1 | 2 | -9
COc1ccc2c3c(cccc13)OC2=O | -23 | 3 | -1 | 3 | -1 | -12
COc1ccc(-c2nc3ccc(C)cn3c2NCc2ccccc2)cc1SC1CCCCC1 | -3 | 6 | 9 | 60* | 4 | 20
CC1NC(=O)NC1CCCCC(=O)O (centres undefined) | 3 | 0 | 0 | 6 | -1 | -3
C/C=C/C(=O)N1CC2(CC(c3cccc(NC(=O)CC)c3)=NO2)C[C@H]1C(N)=O (some centres undefined) | 6 | -2 | 3 | 2 | -3 | 4
CN(c1ccccc1C(=O)Nc1ccccc1C(=O)NCc1ccco1)S(C)(=O)=O | 2 | -8 | 0 | -1 | -1 | -2
Cc1ccc(N=Nc2c(C)[nH]n(C(N)=S)c2=O)cc1 | -26 | 2 | 6 | -1 | 3 | -3
CC1CCCN(CCCNC(=O)C2CC(=O)N(c3ccc(F)c(Cl)c3)C2)C1 (centres undefined) | 42* | -1 | 3 | -3 | -1 | -11
COc1ccc(-n2cccc2/C=C2\C(=N)N3N=C(c4ccco4)SC3=NC2=O)cc1 | 103* | 87* | 74* | 90* | 51* | 82*
O=C1C(F)=CC(COC(c2ccccc2)(c2ccccc2)c2ccccc2)OC1n1cc(F)c(=O)[nH]c1=O (centres undefined) | 12 | -3 | 51* | 34 | 2 | -5
CCCCN(CC)CCCNC(=S)Nc1ccc2nc(N3CCN(CC)CC3)cc(C)c2c1 | -9 | 2 | -11 | 1 | 2 | -10
CCOc1cc(/C=N/Nc2ccc(S(=O)(=O)Nc3ccccc3C(=O)O)cc2[N+](=O)[O-])cc(Cl)c1O | 66* | 3 | 16 | -19 | 24 | .
